Active and inactive are the calls of the source. The rule behind the calls is not given here.
Tests used:
[1] = tested on: Escherichia coli; experiment: Antibacterial activity against Escherichia coli at 1 to 5 mg/mL after 24 hrs by stiff-plate agar-diffusion method; format: functional, organism-based
Summary of the method: (§1)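 Agar diffusion (stiff plate) with test substances at 5 mg/mL in grooves, allowed to diffuse into nutrient agar; inoculum 10^9 c.f.u./mL; bacteria incubated 24 h at 35 °C. Read-out: inhibition zone diameter (not sensitive 11–15 mm, sensitive 16–25 mm, highly sensitive >25 mm). Vancomycin and oxacillin as standards; three repeats.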

[2] = tested on: Aspergillus niger; experiment: Antifungal activity against Aspergillus niger at 1 to 5 mg/mL after 48 to 72 hrs by stiff-plate agar-diffusion method; format: functional, organism-based
Summary of the method: (§2)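 Fungal plates run by stiff-plate agar diffusion, substances applied to grooves at 5 mg/mL; 10^9 c.f.u./mL cells; incubation 48–72 h at 28–30 °C. Inhibition zone diameter scored (11–15 mm not sensitive, 16–25 mm sensitive, >25 mm highly sensitive). Nystatin standard; experiments done three times.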

[3] = tested on: Mycobacterium; experiment: Antibacterial activity against Mycobacterium luteum at 1 to 5 mg/mL after 24 hrs by stiff-plate agar-diffusion method; format: functional, organism-based; summary of the method: as §1
[4] = tested on: Yamadazyma tenuis; experiment: Antifungal activity against Candida tenuis at 1 to 5 mg/mL after 48 to 72 hrs by stiff-plate agar-diffusion method; format: functional, organism-based; summary of the method: as §2
[5] = tested on: Photobacterium leiognathi; experiment: Antibacterial activity against Photobacterium leiognathi Sh1 assessed as inhibition of bacterial luminescence at 0.25 mg/mL after 10 mins by bioluminometry-based acute action test; format: functional; set-up: scale not given: the % may be the effect or the level left
Summary of the method: (§3)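 Marine P. leiognathi Sh1 (Azov Sea shrimp isolate) diluted in chloride solution to 10^5 cells/mL; compounds suspended in DMSO mixed with 1 mL bacterial suspension. Acute test: 10 min at 25 °C, then bioluminescence measured by bioluminometer as % of compound-free control. Tetracycline reference.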

[6] = tested on: Photobacterium leiognathi; experiment: Antibacterial activity against Photobacterium leiognathi Sh1 assessed as inhibition of bacterial luminescence at 0.025 mg/mL after 16 to 18 hrs by bioluminometry-based chronic action test; set-up: scale not given: the % may be the effect or the level left
[7] = tested on: Photobacterium leiognathi; experiment: Antibacterial activity against Photobacterium leiognathi Sh1 assessed as inhibition of bacterial luminescence at 0.025 mg/mL after 10 mins by bioluminometry-based acute action test; format: functional; set-up: scale not given: the % may be the effect or the level left; summary of the method: as §3
[8] = tested on: Photobacterium leiognathi; experiment: Antibacterial activity against Photobacterium leiognathi Sh1 assessed as inhibition of bacterial luminescence at 0.25 mg/mL after 10 mins by bioluminometry-based chronic action test; format: functional; set-up: scale not given: the % may be the effect or the level left; conditions: in the assay text read “after 16 to 18 hrs” for “after 10 mins”
Summary of the method: (§4)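 Chronic (growth plus luminescence) test with P. leiognathi Sh1 at 10^5 cells/mL in chloride solution, compounds added in DMSO. After 10 min at 25 °C, growth medium added at 1:50 and the mix incubated 16–18 h at 30 °C. Luminescence then measured by bioluminometer as % of untreated control. Tetracycline reference.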

[9] = tested on: Photobacterium leiognathi; experiment: Antibacterial activity against Photobacterium leiognathi Sh1 assessed as inhibition of bacterial luminescence at 0.1 mg/mL after 10 mins by bioluminometry-based acute action test; format: functional; set-up: scale not given: the % may be the effect or the level left; summary of the method: as §3
[10] = tested on: Photobacterium leiognathi; experiment: Antibacterial activity against Photobacterium leiognathi Sh1 assessed as inhibition of bacterial luminescence at 0.1 mg/mL after 10 mins by bioluminometry-based chronic action test; format: functional; set-up: scale not given: the % may be the effect or the level left; conditions: in the assay text read “after 16 to 18 hrs” for “after 10 mins”; summary of the method: as §4
[11] = tested on: Staphylococcus aureus; experiment: Antibacterial activity against Staphylococcus aureus at 1 to 5 mg/mL after 24 hrs by stiff-plate agar-diffusion method; format: functional, organism-based; summary of the method: as §1
[12] = tested on: SNB-75; experiment: Cytotoxicity against human SNB75 cells assessed as cell growth at 10^-5 M after 48 hrs by SRB assay; format: functional; conditions: SNB-75, 48 h, read-out: Activity
Summary of the method: (§5)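 NCI human tumor cell line panel from nine cancer types. Each line was inoculated and preincubated 24–48 h, then exposed to a single concentration (10^-5 M) for 48 h. Growth was read by sulforhodamine B protein staining, measured spectrophotometrically. Value reported as percent growth of treated cells relative to untreated controls.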

[13] = tested on: M14; experiment: Cytotoxicity against human M14 cells assessed as cell growth at 10^-5 M after 48 hrs by SRB assay; format: functional; conditions: M14, 48 h, read-out: Activity
Summary of the method: (§6)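 NCI 60-cell-line one-dose primary screen: cells inoculated and preincubated 24–48 h, then test agent added at a single 10^-5 M concentration for a further 48 h. Endpoint is sulforhodamine B protein staining read spectrophotometrically. Reported as percent growth relative to untreated control cells.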

[14] = tested on: UO-31; experiment: Cytotoxicity against human UO31 cells assessed as cell growth at 10^-5 M after 48 hrs by SRB assay; format: functional; conditions: UO-31, 48 h, read-out: Activity; summary of the method: as §5
[15] = tested on: CCRF-CEM; experiment: Cytotoxicity against human CCRF-CEM cells assessed as cell growth at 10^-5 M after 48 hrs by SRB assay; format: functional; conditions: read-out: Activity; summary of the method: as §6
[16] = tested on: Photobacterium leiognathi; experiment: Antibacterial activity against Photobacterium leiognathi Sh1 at 0.1 to 0.25 ug/mL; format: functional, organism-based
[17] = tested on: UACC-257; experiment: Cytotoxicity against human UACC257 cells assessed as cell growth at 10^-5 M after 48 hrs by SRB assay; format: functional; conditions: UACC-257, 48 h, read-out: Activity; summary of the method: as §5
[18] = tested on: SK-OV-3; experiment: Cytotoxicity against human SKOV3 cells assessed as cell growth at 10^-5 M after 48 hrs by SRB assay; format: functional; conditions: SK-OV-3, 48 h, read-out: Activity; summary of the method: as §5
[19] = tested on: SR; experiment: Cytotoxicity against human SR cells assessed as cell growth at 10^-5 M after 48 hrs by SRB assay; format: functional; conditions: read-out: Activity; summary of the method: as §5
[20] = tested on: K562; experiment: Cytotoxicity against human K562 cells assessed as cell growth at 10^-5 M after 48 hrs by SRB assay; format: functional; conditions: K562, 48 h, read-out: Activity; summary of the method: as §6
[21] = tested on: A549; experiment: Cytotoxicity against human A549 cells assessed as cell growth at 10^-5 M after 48 hrs by SRB assay; format: functional; conditions: A549, 48 h, read-out: Activity; summary of the method: as §6
[22] = tested on: U-251; experiment: Cytotoxicity against human U251 cells assessed as cell growth at 10^-5 M after 48 hrs by SRB assay; format: functional; conditions: U-251, 48 h, read-out: Activity; summary of the method: as §5
[23] = tested on: PC-3; experiment: Cytotoxicity against human PC3 cells assessed as cell growth at 10^-5 M after 48 hrs by SRB assay; format: functional; conditions: PC-3, 48 h, read-out: Activity; summary of the method: as §5
[24] = tested on: Photobacterium leiognathi; experiment: Antibacterial activity against Photobacterium leiognathi Sh1 assessed as inhibition of bacterial luminescence at 0.025 mg/mL after 10 mins by bioluminometry-based chronic action test; format: functional; set-up: scale not given: the % may be the effect or the level left; conditions: in the assay text read “after 16 to 18 hrs” for “after 10 mins”; summary of the method: as §4
[25] = tested on: HL-60(TB); experiment: Cytotoxicity against human HL-60(TB) cells assessed as cell growth at 10^-5 M after 48 hrs by SRB assay; format: functional; conditions: HL-60, 48 h, read-out: Activity
Summary of the method: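 NCI one-dose primary screen on the 60-line human tumour panel. Cells were inoculated and preincubated 24–48 h. Compound was added at 10^-5 M with 48 h continuous exposure. Sulforhodamine B protein staining was read spectrophotometrically. Results are percent growth relative to untreated control cells.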

[26] = tested on: LOX IMVI; experiment: Cytotoxicity against human LOXIMVI cells assessed as cell growth at 10^-5 M after 48 hrs by SRB assay; format: functional; conditions: read-out: Activity; summary of the method: as §6
[27] = tested on: SK-MEL-5; experiment: Cytotoxicity against human SK-MEL-5 cells assessed as cell growth at 10^-5 M after 48 hrs by SRB assay; format: functional; conditions: SK-MEL-5, 48 h, read-out: Activity; summary of the method: as §5
[28] = tested on: HCC 2998; experiment: Cytotoxicity against human HCC2998 cells assessed as cell growth at 10^-5 M after 48 hrs by SRB assay; format: functional; conditions: HCC 2998, 48 h, read-out: Activity; summary of the method: as §6
[29] = tested on: NCI-H522; experiment: Cytotoxicity against human NCI-H522 cells assessed as cell growth at 10^-5 M after 48 hrs by SRB assay; format: functional; conditions: NCI-H522, 48 h, read-out: Activity; summary of the method: as §5
[30] = tested on: CAKI-1; experiment: Cytotoxicity against human Caki1 cells assessed as cell growth at 10^-5 M after 48 hrs by SRB assay; format: functional; conditions: CAKI-1, 48 h, read-out: Activity; summary of the method: as §6
[31] = tested on: MDA-MB-231; experiment: Cytotoxicity against human MDA-MB-231 cells assessed as cell growth at 10^-5 M after 48 hrs by SRB assay; format: functional; conditions: MDA-MB-231, 48 h, read-out: Activity; summary of the method: as §6
[32] = tested on: MOLT-4; experiment: Cytotoxicity against human MOLT4 cells assessed as cell growth at 10^-5 M after 48 hrs by SRB assay; format: functional; conditions: MOLT-4, 48 h, read-out: Activity; summary of the method: as §5

Row | SMILES | Activity [1] | Activity [2] | Activity [3] | Activity [4] | Activity [5] [%] | Activity [7] [%] | Activity [8] [%] | Activity [9] [%] | Activity [10] [%] | Activity [11] | growth at 10 µM [12] [%] | growth at 10 µM [14] [%] | growth at 10 µM [15] [%] | Activity [16] | growth at 10 µM [19] [%] | growth at 10 µM [20] [%] | growth at 10 µM [21] [%] | growth at 10 µM [23] [%] | Activity [24] [%] | further results
1 | CCC1C2CCC(C2)C1NC(=O)CSc1nc2ccccc2c2nc(=O)c(-c3ccc(C)cc3)nn12 (stereo unspecified) | inactive | inactive | inactive | inactive | 120 | 110 | 44 | 96 | 120 | inactive | – | – | – | – | – | – | – | – | – | Activity [6]: 100%
2 | O=C(O)CSc1nc2ccccc2c2nc(=O)c(-c3ccccc3)nn12 | inactive | inactive | inactive | inactive | 50 | 100 | 3.6 | 75 | 40.9 | inactive | 86.6 | 89 | 92.5 | inactive | 91.9 | 92 | 82.5 | 90.8 | 34 | growth at 10 µM [13]: 96.8%; growth at 10 µM [17]: 93.2%; growth at 10 µM [18]: 97%; growth at 10 µM [22]: 91.4%
3 | COc1ccc(-c2nn3c(SCC(=O)O)nc4ccccc4c3nc2=O)cc1 | inactive | inactive | inactive | inactive | 0 | 105 | 45 | 80 | 191.5 | inactive | 93.9 | 91.6 | 90.7 | inactive | 65.8 | 80.9 | 95.9 | 91.7 | 88.9 | growth at 10 µM [25]: 63.5%; growth at 10 µM [26]: 86.9%; growth at 10 µM [27]: 95.4%; growth at 10 µM [28]: 94.7%; growth at 10 µM [29]: 94.9%; growth at 10 µM [30]: 91.4%; growth at 10 µM [31]: 89.9%; growth at 10 µM [32]: 84.8%
